What was measured:
HCT-116 [1] = assay: Diameter of zone of inhibition for cell colony formation of solid tumor HCT116 at the dose of 210 ug; format: functional, Homo sapiens
Procedure, shortened: (§1)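 HCT116, L1210 leukaemia and normal fibroblast cells were seeded in soft agar in separate 60 mm dishes. The compound was applied to a filter-paper disk laid on the agar. Colony-formation inhibition zones were read after 6–7 days at 37 °C and expressed in zone units (200 units = 6.5 mm; 950 = total inhibition; 0 = none). n > 2 unless otherwise indicated.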

L1210 [2] = assay: Diameter of zone of inhibition for cell colony formation of leukemia L1210 at the dose of 210 ug; format: functional, Mus musculus
Procedure, shortened: (§2)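 Soft agar disk diffusion: leukemia (L1210), solid tumor (HCT116, or colon H15) and normal fibroblast cells seeded in soft agar in separate 60 mm dishes. Compound applied to a filter paper disk (dose in μg/disk) set on the agar. Colony-formation inhibition zones read after 6–7 days at 37 °C. 200 zone units = 6.5 mm; 950 = total inhibition; a range marks partial colony shrinkage. n > 2 unless noted.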

[3] = Diameter of zone of inhibition for cell colony formation of normal fibroblast at the dose of 210 ug; Range is 0-6.5; format: functional, Homo sapiens; procedure, shortened: as §2
HCT-116 [4] = assay: Diameter of zone of inhibition for cell colony formation of solid tumor HCT116 at the dose of 190 ug; format: functional, Homo sapiens; procedure, shortened: as §2
[5] = Diameter of zone of inhibition for cell colony formation of normal fibroblast at the dose of 190 ug; Range is 0-12.35; format: functional, Homo sapiens; procedure, shortened: as §2
L1210 [6] = assay: Diameter of zone of inhibition for cell colony formation of leukemia L1210 at the dose of 190 ug; Range is 0-5.525; format: functional, Mus musculus; procedure, shortened: as §2
SW-620 = assay: Growth inhibitory activity against human colon SW620 cell line; format: functional
Procedure, shortened: (§3)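 Cell-line screen run at NCI by published procedures. […] The mean graph midpoint is taken across all human cancer cell lines successfully tested.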

MCF7 = assay: Growth inhibitory activity against human breast MCF-7 cell line; format: functional; procedure, shortened: as §3
[7] = tested on: Panel (Carcinoma cell lines); assay: Mean graph mid point value for cytotoxic activity against human cancer cell lines was determined; format: functional; procedure, shortened: as §3
HCT-116 [8] = assay: Growth inhibitory activity against human colon HCT116 cell line; format: functional; procedure, shortened: as §3
HT-29 = assay: Growth inhibitory activity against human colon HT-29 cell line; format: functional; procedure, shortened: as §3
HL-60 = assay: Growth inhibitory activity against human leukemia HL-60 (TB) cell line; format: functional; set-up: unit not given here
[9] = Diameter of zone of inhibition for cell colony formation of normal fibroblast at the dose of 190 ug; Range is 0-13.65; format: functional, Homo sapiens; procedure, shortened: as §2
NCI-H522 = assay: Growth inhibitory activity against human lung NCI-H522 cell line; format: functional; procedure, shortened: as §3
RXF 393 = assay: Growth inhibitory activity against human renal RXF-393 cell line; format: functional; procedure, shortened: as §3
[10] = Diameter of zone of inhibition for cell colony formation of normal fibroblast at the dose of 210 ug; Range is 0-13.975; format: functional, Homo sapiens; procedure, shortened: as §2
L1210 [11] = assay: Diameter of zone of inhibition for cell colony formation of leukemia L1210 at the dose of 210 ug; Range is 3.75-5.525; format: functional, Mus musculus; procedure, shortened: as §2
[12] = Diameter of zone of inhibition for cell colony formation of normal fibroblast at the dose of 210 ug; format: functional, Homo sapiens; procedure, shortened: as §2
L1210 [13] = assay: Diameter of zone of inhibition for cell colony formation of leukemia L1210 at the dose of 210 ug; Range is 0-8.125; format: functional, Mus musculus; procedure, shortened: as §2
L1210 [14] = assay: Diameter of zone of inhibition for cell colony formation of leukemia L1210 at the dose of 190 ug; format: functional, Mus musculus; procedure, shortened: as §2
HCT-116 [15] = assay: Diameter of zone of inhibition for cell colony formation of solid tumor HCT116 at the dose of 190 ug; Range is 22.75-24.375; format: functional, Homo sapiens; procedure, shortened: as §1
[16] = Diameter of zone of inhibition for cell colony formation of normal fibroblast at the dose of 190 ug; Range is 0-10.25; format: functional, Homo sapiens; procedure, shortened: as §2
[17] = Diameter of zone of inhibition for cell colony formation of normal fibroblast at the dose of 190 ug; format: functional, Homo sapiens; procedure, shortened: as §2
[18] = Diameter of zone of inhibition for cell colony formation of normal fibroblast at the dose of 190 ug; Range is 0-12.025; format: functional, Homo sapiens; procedure, shortened: as §2
HCT-116 [19] = assay: Diameter of zone of inhibition for cell colony formation of solid tumor HCT116 at the dose of 200 ug; format: functional, Homo sapiens; procedure, shortened: as §1
[20] = Diameter of zone of inhibition for cell colony formation of normal fibroblast at the dose of 200 ug; format: functional, Homo sapiens; procedure, shortened: as §2
L1210 [21] = assay: Diameter of zone of inhibition for cell colony formation of leukemia L1210 at the dose of 200 ug; format: functional, Mus musculus; procedure, shortened: as §2
[22] = Diameter of zone of inhibition for cell colony formation of normal fibroblast at the dose of 210 ug; Range is 0-9.425; format: functional, Homo sapiens; procedure, shortened: as §2
L1210 [23] = assay: Diameter of zone of inhibition for cell colony formation of leukemia L1210 at the dose of 210 ug; Range is 6.5-8.125; format: functional, Mus musculus; procedure, shortened: as §2
[24] = Diameter of zone of inhibition for cell colony formation of normal fibroblast at the dose of 190 ug; Range is 0-2.275; format: functional, Homo sapiens; procedure, shortened: as §2
[25] = Diameter of zone of inhibition for cell colony formation of normal fibroblast at the dose of 190 ug; Range is 0-8.775; format: functional, Homo sapiens; procedure, shortened: as §2
L1210 [26] = assay: Diameter of zone of inhibition for cell colony formation of leukemia L1210 at the dose of 190 ug; Range is 0-6.825; format: functional, Mus musculus; procedure, shortened: as §2
Mus musculus = assay: Tumor growth delay of human HCT116 colorectal carcinoma in mice after intravenous administration at dose of 100 mg/kg; format: functional

`COc1ccc(S(=O)(=O)NC(=O)c2ccc(Cl)cc2Cl)cc1OC` gave an Inhibition (HCT-116 [1]) of 16.25 mm, an Inhibition (L1210 [2]) of 0 mm and an Inhibition [3] of 6.5 mm.

`Cc1ccc(S(=O)(=O)NC(=O)c2ccc(Cl)cc2Cl)cc1Cl` showed an Inhibition (HCT-116 [4]) of 18.52 mm and an Inhibition [5] of 12.35 mm.

`COc1ccc(S(=O)(=O)NC(=O)c2ccc(Cl)cc2Cl)cc1` gave an Inhibition (L1210 [6]) of 5.52 mm, a GI50 (SW-620) of 9.5 µM and a GI50 (MCF7) of 23.9 µM. It also gave an MGM [7] of 28.8, an Inhibition (HCT-116 [4]) of 21.12 mm and a GI50 (HCT-116 [8]) of 3.5 µM. For the same molecule, the GI50 (HT-29) was 41.5 µM, the GI50 (HL-60) was 38.9 and the Inhibition [9] was 13.65 mm. It also gave a GI50 (NCI-H522) of 39.6 µM and a GI50 (RXF 393) of 6.4 µM.

With `O=C(NS(=O)(=O)c1ccc(Br)cc1)c1ccc(Cl)cc1Cl` the Inhibition (HCT-116 [1]) was 20.15 mm, the Inhibition [10] was 13.97 mm and the Inhibition (L1210 [11]) was 5.52 mm.

In the case of `Nc1cc(Cl)ccc1C(=O)NS(=O)(=O)c1ccc(Cl)cc1`, the Inhibition [12] is reported as 8.77 mm, the Inhibition (HCT-116 [1]) is reported as 19.82 mm and the Inhibition (L1210 [13]) is reported as 8.12 mm.

In the case of `Cc1cc(Br)ccc1C(=O)NS(=O)(=O)c1ccc(Cl)cc1`, the Inhibition (L1210 [14]) is reported as 0 mm, the Inhibition (HCT-116 [15]) is reported as 24.37 mm and the Inhibition [16] is reported as 10.25 mm.

Work on `CN(C)c1ccc(C(=O)NS(=O)(=O)c2ccc(Cl)cc2)cc1` yielded an Inhibition (L1210 [14]) of 5.85 mm, an Inhibition [17] of 0 mm and an Inhibition (HCT-116 [4]) of 11.7 mm.

In the case of `Cc1cc(Cl)ccc1C(=O)NS(=O)(=O)c1ccc(Cl)cc1`, the GI50 (SW-620) is reported as 37.9 µM, the GI50 (MCF7) is reported as 17.7 µM and the MGM [7] is reported as 41.7. For the same molecule, the GI50 (HCT-116 [8]) was 9.7 µM, the GI50 (HT-29) was 100 µM and the GI50 (HL-60) was 49.5. For the same molecule, the GI50 (NCI-H522) was 100 µM and the GI50 (RXF 393) was 8.6 µM.

Work on `O=C(NS(=O)(=O)c1cccc(-c2ccccc2)c1)c1ccc(Cl)cc1Cl` yielded an Inhibition [18] of 12.02 mm, an Inhibition (L1210 [14]) of 0 mm and an Inhibition (HCT-116 [4]) of 19.5 mm.

`O=C(NS(=O)(=O)c1cc([N+](=O)[O-])ccc1Cl)c1ccc(Cl)cc1Cl` gave an Inhibition (HCT-116 [19]) of 0 mm, an Inhibition [20] of 0 mm and an Inhibition (L1210 [21]) of 0 mm.

With `O=C(NS(=O)(=O)c1ccc(-c2ccccc2)cc1)c1ccc(Cl)cc1Cl` the Inhibition (HCT-116 [1]) was 16.25 mm, the Inhibition [22] was 9.42 mm and the Inhibition (L1210 [23]) was 8.12 mm.

`O=C(NS(=O)(=O)c1ccc(Cl)cc1)c1ccc(Cl)cc1` showed an Inhibition (L1210 [14]) of 5.85 mm, an Inhibition [24] of 2.27 mm and an Inhibition (HCT-116 [4]) of 10.72 mm.

`O=C(NS(=O)(=O)c1ccc(Br)c(Br)c1)c1ccc(Cl)cc1Cl` gave an Inhibition [25] of 8.77 mm, an Inhibition (HCT-116 [4]) of 13.84 mm and an Inhibition (L1210 [26]) of 6.82 mm.

`O=C(NS(=O)(=O)c1ccc(Cl)cc1)c1ccc([N+](=O)[O-])cc1` showed an Inhibition (L1210 [14]) of 6.5 mm, an Inhibition [17] of 0 mm and an Inhibition (HCT-116 [4]) of 8.77 mm.

For `CCc1c2c(nc3ccc(OC(=O)N4CCC(N5CCCCC5)CC4)cc13)-c1cc3c(c(=O)n1C2)COC(=O)[C@]3(O)CC.Cl`, the Growth delay (Mus musculus) was 15 days.
